Test results as given in publication PMC5049450 (Journal of Clinical Pharmacology, 2015).
Like-named read-outs stand apart in the source and are kept apart here.

Experiments:
[1] = cited from earlier work
[2] = patients with advanced solid tumors, cited from earlier work
[3] = rats; cited from earlier work
[4] = increased solubility at low pH; cited from earlier work
[5] = tested on: CYP3A; conditions: phase‐1 oxidative metabolism; cited from earlier work
[6] = Safety assessment; assay type: in vivo, human
Summary of the method: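 Noncancer Child–Pugh mild, moderate or severe hepatic impairment subjects (6 per group) and 13 healthy controls received one oral test-compound dose after an overnight fast. Safety was monitored throughout through adverse events, clinical laboratory tests, ECGs and physical examinations. Adverse events were graded by NCI-CTCAE v4.03 and relationship to drug was recorded. Safety follow-up was on day 31.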

[7] = cited from earlier work; remark: listed apart in the source
[8] = assay type: in vivo, human; set-up: AUC∞, unbound buparlisib GMR (90%CI) / Cmax, total buparlisib GMR (90%CI) / Cmax, unbound buparlisib GMR (90%CI): unit not given beside the values; conditions: for increase in Cmax compared with normal hepatic function / increase in buparlisib exposure (AUC∞) compared with normal hepatic function: total buparlisib
Summary of the method: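 After a single oral dose following an overnight fast, K3EDTA blood was drawn predose and at 0.5–336 h. Samples were centrifuged at 1500 g for 10 min at 3–5 °C and plasma stored at –70 °C. Plasma levels were measured by validated LC-MS/MS after solid-phase extraction with a stable-labelled internal standard. Parameters were derived by noncompartmental analysis and compared by ANOVA of log-transformed values, with hepatic function as the fixed effect.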

[9] = tested on: plasma protein; conditions: across species; independent of drug concentration; cited from earlier work
[10] = healthy volunteers, cited from earlier work
[11] = moderate‐hepatic‐function group
[12] = linear regression, severe hepatic impairment relative to control group (1.6 vs 1.0), not statistically significant
[13] = linear regression, severe hepatic impairment relative to control group (29.7 g/L vs 45.2 g/L), not statistically significant
[14] = mild hepatic impairment versus normal hepatic function group, 30 mg
[15] = moderate hepatic impairment versus normal hepatic function group, 30 mg
[16] = coadministration with ritonavir

Nc1cc(C(F)(F)F)c(-c2cc(N3CCOCC3)nc(N3CCOCC3)n2)cn1 [buparlisib]
maximum tolerated dose [1]: 100 mg/day | increases in Cmax and AUC0–24 with dose ([2]; following multiple doses): approximately dose‐proportional | time of maximum plasma concentrations postdose [2]: 1 to 4 h | dose eliminated renally [3]: 20–30% | solubility [4]: soluble | estimated fraction metabolized by CYP3A [5]: > 0.9 | subjects with QTcF >450 milliseconds ([6]; all subjects): Eight subjects | subjects with QTcF increase of >30 milliseconds from baseline ([6]; all subjects): Six subjects | subjects with QTcF increase of >30 milliseconds from baseline ([6]; mild‐hepatic‐function group): 2 | subjects reporting treatment‐related AEs ([6]; moderate hepatic impairment, grade‐1 prolonged QTcF, grade‐1 hypertension): 2 subjects | subjects with QTcF >450 milliseconds [6, 11]: 4 | subjects with QTcF increase of >30 milliseconds from baseline [6, 11]: 2 | subjects reporting treatment‐related AEs ([6]; normal hepatic function, grade‐1 dizziness, grade‐1 dermatitis acneiform): 2 subjects | subjects with QTcF increase of >30 milliseconds from baseline ([6]; normal‐hepatic‐function group): 2 | subjects reporting treatment‐related AEs ([6]; severe hepatic impairment, grade‐2 thrombocytopenia): 1 subject | subjects with QTcF >450 milliseconds ([6]; severe‐hepatic‐function group): 4 | deaths during the study ([6]; single oral 30 mg, all subjects (N = 31)): no deaths | tolerability ([6]; single oral 30‐mg dose, subjects with and without hepatic impairment): well tolerated | permeability [7]: highly permeable | AUC(0-inf) ([8]; human, plasma, po, 30 mg, AUC∞, geometric mean (CV%), single oral 30 mg, fasted, normal hepatic function (n = 13)): 6010 ng·h/mL | Cmax ([8]; human, plasma, po, 30 mg, Cmax, geometric mean (CV%), single oral 30 mg, fasted, normal hepatic function (n = 13)): 221 ng/mL | half-life ([8]; human, plasma, po, 30 mg, T1/2, geometric mean (CV%), single oral 30 mg, fasted, normal hepatic function (n = 13)): 53 h | Tmax ([8]; human, plasma, po, 30 mg, Tmax, median (range), single oral 30 mg, fasted, normal hepatic function (n = 13)): 1 h | Vd/F ([8]; human, plasma, po, 30 mg, Vz/F, geometric mean (CV%), single oral 30 mg, fasted, normal hepatic function (n = 13)): 381 L | increase in AUC∞ associated with higher (52%) INR [8, 12]: 15% | increase in Cmax associated with higher (52%) INR [8, 12]: 11% | increase in AUC∞ associated with lower (34%) baseline albumin level [8, 13]: 26% | increase in Cmax associated with lower (34%) baseline albumin level [8, 13]: 15% | AUC∞, unbound buparlisib GMR (90%CI) [8, 14]: 1.17 (0.84, 1.64) | Cmax, total buparlisib GMR (90%CI) [8, 14]: 1.26 (1.00, 1.58) | Cmax, unbound buparlisib GMR (90%CI) [8, 14]: 1.28 (0.99, 1.64) | increase in Cmax compared with normal hepatic function ([8]; mild hepatic impairment): 26% | increase in buparlisib exposure (AUC∞) compared with normal hepatic function ([8]; mild hepatic impairment): 16% | AUC∞, unbound buparlisib GMR (90%CI) [8, 15]: 1.18 (0.84, 1.65) | Cmax, total buparlisib GMR (90%CI) [8, 15]: 1.08 (0.87, 1.36) | Cmax, unbound buparlisib GMR (90%CI) [8, 15]: 1.12 (0.87, 1.44) | increase in Cmax compared with normal hepatic function ([8]; moderate hepatic impairment): 8% | increase in buparlisib exposure (AUC∞) compared with normal hepatic function ([8]; moderate hepatic impairment): 14% | Cmax, total buparlisib GMR (90%CI) ([8]; severe hepatic impairment versus normal hepatic function group, 30 mg): 1.45 (1.15, 1.81) | increase in Cmax compared with normal hepatic function ([8]; severe hepatic impairment): 45% | increase in buparlisib exposure (AUC∞) compared with normal hepatic function ([8]; severe hepatic impairment): 20% | CL/F, geometric mean (CV%) ([8]; single oral 30 mg, fasted, mild hepatic impairment, Child–Pugh A (n = 6)): 4.3 (46) L/h | CL/F, geometric mean (CV%) ([8]; single oral 30 mg, fasted, moderate hepatic impairment, Child–Pugh B (n = 6)): 4.4 (62) L/h | CL/F, geometric mean (CV%) ([8]; single oral 30 mg, fasted, normal hepatic function (n = 13)): 5.0 (37) L/h | CL/F, geometric mean (CV%) ([8]; single oral 30 mg, fasted, severe hepatic impairment, Child–Pugh C (n = 6)): 4.2 (41) L/h | secondary absorption peak, time postdose ([8]; single oral 30 mg, subjects with or without hepatic impairment): approximately 24 hours | plasma protein binding [9]: 79–85% | apparent clearance ([10]; buparlisib with ritonavir): 3.27 L/h | elimination half‐life (T1/2) ([10]; buparlisib with ritonavir): 71.6 h | apparent clearance ([10]; buparlisib without ritonavir): 5.37 L/h | elimination half‐life (T1/2) ([10]; buparlisib without ritonavir): 53.3 h | increase in Cmax geometric mean ratio [10, 16]: 19% | increase in buparlisib exposure (AUC∞) [10, 16]: 73%
